SENP1 inh: SENP1 (human) catalytic domain inhibition; Q9P0U3; recombinant SENP1 catalytic domain, CyPet-SUMO1-YPet FRET cleavage; AID 624204; inhibition, % at 10 µM; hit rate 0.21% among 360,000;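 active means inhibition at least 30% at 10 µM, raw YFP signal under a set limit, fluorescence ratio 0.5 to 1.5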;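 further: 0% = enzyme with DMSO and 100% = no enzyme wells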
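system = hSENP1 catalytic domain, recombinant | reagent = SFCypet-SUMO1-SFYpet substrate at 25 nM | doses = one dose per compound, 10 µM, 0.5% DMSO | incubation = enzyme reaction for 50 min at room temperature, dark | measured by = FRET, CFP and YFP emission | controls = no-enzyme low, enzyme-DMSO high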
FAS-TE inh: inhibitors of human fatty acid synthase thioesterase domain | hit rate 0.67% among 360,000 | AID 602261 | inhibition, % at 15 µM | P49327 | recombinant FAS-TE, OMFH fluorogenic substrate, fluorescence endpoint;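 active means compounds whose normalised, plate-corrected inhibition of enzyme fluorescence in the single-dose primary screen is 50% or more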;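 further: 0% = DMSO with enzyme and 100% = substrate without enzyme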
Arr AP2 block: inhibitors of human beta-arrestin and AP2 interaction; inhibition, % at 10 µM; FITC-arrestin peptide / GST-AP2 beads, flow cytometry; AP2 beta2 appendage carries R879A mutation; hit rate 0.31% among 340,000;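 active means inhibition above a set limit, near 3 SD of compounds lacking own fluorescence, cut at about 54% in these data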;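 further: plate controls were DMSO wells for no effect and 5 µM unlabelled arrestin peptide for full effect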
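test system = AP2 appendage R879A on GSH beads | buffer or medium = PBS plus Tween 20 (0.05%) and BSA (0.1%) | incubation = 12 min plus 1 h, RT | detection = bead flow cytometry, FITC channel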
GASC-1 inh: blocks human GASC-1 demethylase activity; Q9H3R0; GST-JMJD2C(1-420) H3K9me3 demethylation, DELFIA europium; inhibition, % at 2.35 µM; hit rate 0.069% among 330,000;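 active means more than half of a compound's replicate wells show inhibition beyond 50%, single wells judged on their own value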;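 further: signal counts dimethyl H3K9 product captured on neutravidin plate; 0% = median of DMSO wells and 100% = 0.3 times that DMSO median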
Arr AP2 CP1: blocks beta-arrestin peptide binding to human AP2. shares compounds with Arr AP2 block. GST-AP2 beads, FITC arrestin peptide binding, flow cytometry; GST-fused beta2-adaptin appendage, R879A mutant. inhibition, % at 10 µM. hit rate 2% among 1,300;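 active means inhibition above a set limit, roughly 3 SD of non-fluorescent compound noise, cut at about 38% in these data; inactive means inhibition at or below that limit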;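 further: loss of bead fluorescence from 50 nM FITC arrestin peptide bound to appendage; 0% = negative control wells and 100% = excess unlabelled arrestin peptide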
GST-FITC bead: GST-GSH bead binding interference, counter-screen; shares compounds with Arr AP2 block; inhibition, % at 10 µM; GST-fluorescein binding to GSH beads, fluorescence; hit rate 2% among 1,300; AID 588338;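 active means inhibition above 50%, about 3 SD of the inhibition seen with non-fluorescent compounds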;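 further: fluorescein maleimide labelled GST captured on 4 micron glutathione beads; higher means more loss of bead fluorescence from quenching or blocked binding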
The depositor's hits bear a star. Hits are enriched below; roughly 1.1% of the tested compounds scored in any of these assays.

Results for CC1(C(=O)NS(=O)(=O)C2CC2)CCN(C(=O)C2(c3ccc(Cl)cc3)CCCC2)C1 (stereo not given) ?
SENP1 inh: -0.5; FAS-TE inh: -6.7

Results for CCOC(=O)c1c(-c2cccs2)csc1NC(=O)CN1CC(C)OC(C)C1 (stereo not given) ?
SENP1 inh: 0.1; FAS-TE inh: 20.9; Arr AP2 block: 71.6*; GASC-1 inh: -19.7; Arr AP2 CP1: 5.9; GST-FITC bead: -3.0

Results for CCC(=O)N=C1SC2CS(=O)(=O)CC2N1c1cccc(OC)c1 (stereo not given) ?
SENP1 inh: 0.3; FAS-TE inh: -10.3; Arr AP2 block: 21.3; GASC-1 inh: 7.8

Results for COc1ccc(C(O)P(=O)(O)CCc2ccccc2)cc1 (stereo not given) ?
SENP1 inh: -0.3; FAS-TE inh: -6.0; Arr AP2 block: 61.6*; GASC-1 inh: -1.1; Arr AP2 CP1: 8.3; GST-FITC bead: -5.8

Results for C=CCNC(=O)c1ccc(C2SCC(=O)N2Cc2ccco2)cc1 (stereo not given) ?
SENP1 inh: -1.6; FAS-TE inh: -1.8; Arr AP2 block: 21.5; GASC-1 inh: 7.8

Results for O=[N+]([O-])c1c(NCCO)cc(N2CCCCCC2)c2nonc12 ?
SENP1 inh: -27.9; FAS-TE inh: 0.3; Arr AP2 block: 9.9; GASC-1 inh: -3.3

Results for O=C1C=CC(=O)N1N(c1ccccc1)c1ccccc1 ?
SENP1 inh: 1.6; FAS-TE inh: 7.6; Arr AP2 block: 15.7; GASC-1 inh: inactive

Results for O=C(COC(=O)/C=C/c1cccc(C(F)(F)F)c1)Nc1cccc2ccccc12 ?
SENP1 inh: 4.0; FAS-TE inh: -6.0; Arr AP2 block: 91.0*; GASC-1 inh: -0.2; Arr AP2 CP1: -11.4; GST-FITC bead: -2.2

Results for CCN1C(=O)/C(=C\N2CCCc3ccccc32)SC1=S ?
SENP1 inh: -97.7; FAS-TE inh: 15.1; Arr AP2 block: -2.6; GASC-1 inh: 6.7

What do the screens show for `CN(C)c1ccc(C(=O)NNC(=O)c2ccc(Cl)cc2)cc1`?
SENP1 inh: 2.1; FAS-TE inh: -1.2; Arr AP2 block: -9.1; GASC-1 inh: 4.0

What do the screens show for `O=C1CCCN2N=C(SCC(=O)N3N=C(c4ccc(Br)cc4)CC3c3ccc(F)cc3)SC2=N1` (stereo not given)?
SENP1 inh: -1.6; FAS-TE inh: 45.0; Arr AP2 block: 0.1; GASC-1 inh: 3.9

What do the screens show for `Cc1ccccc1NC(=O)c1cccc(C(=O)Nc2ccccc2C)c1`?
SENP1 inh: -0.4; FAS-TE inh: -2.7; Arr AP2 block: -1.7; GASC-1 inh: -1.2

Results for O=C(NC(=S)N1CCN(c2ccc([N+](=O)[O-])cc2)CC1)c1ccc(F)cc1 ?
SENP1 inh: -3.5; FAS-TE inh: 15.5; Arr AP2 block: 3.8; GASC-1 inh: -5.2

How did Cn1c(N)c(C(=O)COC(=O)CCC2CCCCC2)c(=O)n(C)c1=O do in these assays?
SENP1 inh: 0.5; FAS-TE inh: 5.1; Arr AP2 block: 55.4*; GASC-1 inh: 12.5; Arr AP2 CP1: 1.8; GST-FITC bead: 5.7

Results for COc1ccc(/C=C/C(=O)c2ccccc2)cc1COc1ccccc1F ?
SENP1 inh: -2.5; FAS-TE inh: 27.3; Arr AP2 block: 56.1*; GASC-1 inh: 8.1; Arr AP2 CP1: 17.1; GST-FITC bead: -6.9

Results for CCCN1CCC(C(=O)NC(c2ccc(F)cc2)c2ncccc2C)CC1 (stereo not given) ?
SENP1 inh: -11.2; FAS-TE inh: -16.7

Results for C[C@H](CO)N1C[C@H](C)[C@@H](CN(C)S(=O)(=O)c2ccccc2)Oc2ccc(NC(=O)Nc3ccccc3)cc2C1=O ?
SENP1 inh: -0.4; FAS-TE inh: 5.5; Arr AP2 block: 54.4*; GASC-1 inh: -12.7; Arr AP2 CP1: 10.4; GST-FITC bead: -8.4

What do the screens show for `CC(=O)/C(=N\Nc1cccc(Cl)c1)Sc1nnc(-c2ccccc2)n1-c1ccccc1`?
SENP1 inh: 2.7; FAS-TE inh: -2.6; Arr AP2 block: 105.1*; GASC-1 inh: -20.9; Arr AP2 CP1: -1.0; GST-FITC bead: -5.4

Results for COc1ccc(NC(=O)/C(=C\c2cc(OC)c(OC)cc2[N+](=O)[O-])NC(=O)c2ccccc2)cc1 ?
SENP1 inh: 1.2; FAS-TE inh: -17.2; Arr AP2 block: 59.8*; GASC-1 inh: -1.3; Arr AP2 CP1: 0.4; GST-FITC bead: -10.2

Results for O=C(Nc1ccc(O)cc1)/C(=C\c1cccs1)NC(=O)c1ccccc1 ?
SENP1 inh: 0.5; FAS-TE inh: -9.0; Arr AP2 block: 18.3; GASC-1 inh: -10.9

What do the screens show for `Oc1ccccc1Nc1ccccn1`?
SENP1 inh: 1.7; FAS-TE inh: -5.3; Arr AP2 block: 2.6; GASC-1 inh: -0.7

What do the screens show for `CCOC(=O)CSc1nnc(-c2ccc3ncccc3c2)n1C`?
SENP1 inh: 0.5; FAS-TE inh: -5.5; Arr AP2 block: 6.9; GASC-1 inh: -22.0

What do the screens show for `CCOC(=O)c1c(NC(=O)CC(C)C)sc(C(C)=O)c1C`?
SENP1 inh: 2.1; FAS-TE inh: 34.7; Arr AP2 block: 1.1; GASC-1 inh: -0.6

How did Cc1cc2c(cc1S(=O)(=O)Nc1ccc(F)cc1)n(C)c(=O)c(=O)n2C do in these assays?
SENP1 inh: 2.4; FAS-TE inh: 18.4; Arr AP2 block: 23.7; GASC-1 inh: 3.3

How did CCc1ccc(OCC(=O)NNCC(=O)Nc2ccc(OC)cc2)cc1 do in these assays?
SENP1 inh: 2.0; FAS-TE inh: -3.6; Arr AP2 block: 58.5*; Arr AP2 CP1: -4.2; GST-FITC bead: -8.1

How did CC(=O)c1cc(CCC(=O)NC2CCCCCC2)oc1C do in these assays?
SENP1 inh: 0.0; FAS-TE inh: 0.2; Arr AP2 block: -1.4; GASC-1 inh: 5.9

Results for CCOc1ccc(C(=O)c2cc([N+](=O)[O-])ccc2N2CCOCC2)cc1 ?
SENP1 inh: -0.2; FAS-TE inh: 47.0; Arr AP2 block: 1.7; GASC-1 inh: -16.7

What do the screens show for `O=C(Nc1ccccc1)Nc1cnccn1`?
SENP1 inh: 3.9; FAS-TE inh: -3.5; Arr AP2 block: 40.1; GASC-1 inh: -177.8; Arr AP2 CP1: -4.8; GST-FITC bead: -6.9
